Measured values: ChEMBL document CHEMBL1125718, “Synthesis and biological evaluation of dipeptidyl and tripeptidyl polyoxin and nikkomycin analogues as anticandidal prodrugs” (1991)
Values after ≈ are worked out from the molar mass of the structure shown.

Tests used:
Candida albicans [1] = test: Compound was tested for rate of hydrolysis (percent hydrolyzed per 10 min) by cell extract from Candida albicans H-317.; format: functional
Outline: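 Antibiotic (0.5 mg in H2O–DMSO 50:50) was mixed with cell extract of C. albicans H-317 (3.75 mg protein/mL) and incubated at 36 °C. Portions were withdrawn every 20 min and analysed directly by TLC and HPLC. Nle-UPOC served as control.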

[2] = target: Chitin synthase 1 (Candida albicans) (UniProt P23316); test: Compound was tested for its ability to inhibit chitin synthetase using Candida albicans strain H-317.; format: functional
Chain of Chitin synthase 1 (Candida albicans) (P23316 whole entry, looked up): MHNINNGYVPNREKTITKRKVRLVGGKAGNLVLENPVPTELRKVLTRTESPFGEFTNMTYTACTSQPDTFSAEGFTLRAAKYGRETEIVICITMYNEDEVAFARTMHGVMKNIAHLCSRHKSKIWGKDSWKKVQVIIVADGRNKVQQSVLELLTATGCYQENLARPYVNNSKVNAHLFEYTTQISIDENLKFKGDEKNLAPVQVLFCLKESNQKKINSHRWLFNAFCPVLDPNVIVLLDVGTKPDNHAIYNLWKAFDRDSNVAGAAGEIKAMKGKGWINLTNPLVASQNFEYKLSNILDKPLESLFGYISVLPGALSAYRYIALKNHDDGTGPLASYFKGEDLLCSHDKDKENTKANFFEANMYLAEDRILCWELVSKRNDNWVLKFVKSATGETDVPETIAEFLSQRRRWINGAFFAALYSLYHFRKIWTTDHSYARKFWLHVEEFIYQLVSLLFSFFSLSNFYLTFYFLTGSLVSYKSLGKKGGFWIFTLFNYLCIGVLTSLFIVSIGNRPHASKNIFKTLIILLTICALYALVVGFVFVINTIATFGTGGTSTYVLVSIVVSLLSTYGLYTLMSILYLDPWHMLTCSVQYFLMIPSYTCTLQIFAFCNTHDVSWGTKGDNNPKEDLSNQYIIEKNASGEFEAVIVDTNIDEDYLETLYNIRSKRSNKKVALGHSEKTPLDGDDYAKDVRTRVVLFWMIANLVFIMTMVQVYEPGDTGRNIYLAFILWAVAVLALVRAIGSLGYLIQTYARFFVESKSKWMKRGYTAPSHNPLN
Outline: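 Mixed membrane fraction from C. albicans H-317 was used as the source of total chitin synthetase. Activity was measured with and without polyoxin compounds as N-acetylglucosamine incorporation into chitin. The value is the concentration giving 50% inhibition.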

Candida albicans [3] = test: (§1) Compound was tested for percent inhibition of transport of (Leu)2 into Candida albicans H-317.; format: functional
Outline: (§2)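 Uptake of labeled dileucine was measured with analogues added at 10-fold the molar concentration of the transport substrate. Samples were taken at 0, 1, 2, 3 and 4 min, collected on prewet 0.45 µm filters and washed twice with cold water. Rate was expressed as nmol peptide per mg dry-weight cells per min.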

Candida albicans [4] = test: Compound was tested for its lowest concentration at which growth of H-317 strain of Candida albicans was clearly inhibited.; format: functional
Candida albicans [5] = test: Compound was tested for its lowest concentration at which growth of 124 strain of Candida albicans was clearly inhibited.; format: functional
Candida albicans [6] = test: Compound was tested for percent inhibition of transport of (Met)3 into Candida albicans H-317.
Candida albicans [7] = test: Compound was tested for its lowest concentration at which growth of 124N5 strain of Candida albicans was clearly inhibited.; format: functional
Candida albicans [8] = test: Compound was tested for percent inhibition of transport of (Met)3 into Candida albicans H-317.; set-up: concentration or dose not given beside the values
Candida albicans [9] = test: as §1; format: functional; set-up: concentration or dose not given beside the values; outline: as §2
Candida albicans [10] = test: Compound was tested for percent inhibition of transport of (Met)3 into Candida albicans H-317.; set-up: concentration or dose not given beside the values; remark: listed apart in the source

SMILES	Hydrolysis (Candida albicans [1])	ID50 [2] [µg/mL]	Transport inhibition (Candida albicans [3]) [%]	MIC (Candida albicans [4]) [µg/mL]	MIC (Candida albicans [5]) [µg/mL]	Transport inhibition (Candida albicans [6]) [%]	MIC (Candida albicans [7]) [µg/mL]	Transport inhibition (Candida albicans [8]) [%]	Transport inhibition (Candida albicans [9]) [%]	Transport inhibition (Candida albicans [10]) [%]
CCCCCCCC(=O)NCCCC[C@H](N)C(=O)N[C@H](C(=O)O)[C@H]1O[C@@H](n2ccc(=O)[nH]c2=O)[C@H](O)[C@@H]1O	0	0.5 (≈ 0.923 µM)	50	> 666	666 (≈ 1230 µM)	10	> 666			
N[C@@H](Cc1cccc(F)c1)C(=O)N[C@H](C(=O)O)[C@H]1O[C@@H](n2ccc(=O)[nH]c2=O)[C@H](O)[C@@H]1O	33	2 (≈ 4.42 µM)		> 1000	> 1000		> 1000	0	6	
NCCOC[C@H](N)C(=O)N[C@H](C(=O)O)[C@H]1O[C@@H](n2ccc(=O)[nH]c2=O)[C@H](O)[C@@H]1O	0	100 (≈ 240 µM)		> 1000	> 1000		> 1000	0	58	
C[C@@H]([C@H](N)C(=O)N[C@H](C(=O)O)[C@H]1O[C@@H](n2ccc(=O)[nH]c2=O)[C@H](O)[C@@H]1O)[C@H](O)c1ccc(O)cn1 [NIKKOMYCIN]	0	0.3 (≈ 0.606 µM)		20 (≈ 40.4 µM)	10 (≈ 20.2 µM)		666 (≈ 1340 µM)	20	80	
NC(Cc1cccc(F)c1)C(=O)O (racemic) [M-FLUOROPHENYLALANINE]				> 1000	> 1000		> 1000			
NC(=O)OC[C@H](O)[C@@H](O)[C@H](N)C(=O)N[C@H](C(=O)O)[C@H]1O[C@@H](n2cc(CO)c(=O)[nH]c2=O)[C@H](O)[C@@H]1O [POLYOXIN B]		0.8 (≈ 1.58 µM)		40 (≈ 78.8 µM)	20 (≈ 39.4 µM)		166 (≈ 327 µM)	0	0	
CCCCCCCC(=O)NCCCC[C@H](NC(=O)[C@@H](N)CC(C)C)C(=O)N[C@H](C(=O)O)[C@H]1OC(n2ccc(=O)[nH]c2=O)[C@H](O)[C@@H]1O (stereo partly specified)	0	50 (≈ 76.4 µM)		> 666	> 666		> 666		0	32
CC(C)C[C@H](N)C(=O)N[C@H](C(=O)N[C@H](C(=O)O)[C@H]1OC(n2cc(C=O)nc2O)[C@H](O)[C@@H]1O)[C@H](C)[C@H](O)c1ccc(O)cn1 (stereo partly specified)	33	30 (≈ 49.3 µM)		166 (≈ 273 µM)	83 (≈ 136 µM)		333 (≈ 547 µM)		0	22
CCCCCCCC(=O)NCCCC[C@H](NC(=O)[C@@H](N)CCCCNC(=O)CCCCCCC)C(=O)N[C@H](C(=O)O)[C@H]1OC(n2ccc(=O)[nH]c2=O)[C@H](O)[C@@H]1O (stereo partly specified)	0	80 (≈ 101 µM)		> 666	> 666		> 666		60	56
CC(C)C[C@H](N)C(=O)N[C@H](C(=O)N[C@H](C(=O)O)[C@H]1OC(n2cc(CO)c(=O)[nH]c2=O)[C@H](O)[C@@H]1O)[C@H](O)[C@@H](O)COC(N)=O (stereo partly specified)	5	20 (≈ 32.2 µM)		333 (≈ 537 µM)	333 (≈ 537 µM)		666 (≈ 1070 µM)	27	0	
COC(=O)/C=C/C(=O)NC[C@H](N)C(=O)N[C@H](C(=O)O)[C@H]1O[C@@H](n2ccc(=O)[nH]c2=O)[C@H](O)[C@@H]1O	0	100 (≈ 206 µM)		250 (≈ 515 µM)	500 (≈ 1030 µM)		1000 (≈ 2060 µM)		7	0
C[C@@H]([C@H](N)C(=O)N[C@H](C(=O)O)[C@H]1O[C@@H](n2cc(C=O)nc2O)[C@H](O)[C@@H]1O)[C@H](O)c1ccc(O)cn1	0	0.1 (≈ 0.202 µM)		5 (≈ 10.1 µM)	2.5 (≈ 5.05 µM)		333 (≈ 672 µM)		90	30
CC(C)C[C@H](N)C(=O)N[C@H](C(=O)N[C@H](C(=O)O)[C@H]1OC(n2ccc(=O)[nH]c2=O)[C@H](O)[C@@H]1O)[C@H](C)[C@H](O)c1ccc(O)cn1 (stereo partly specified)	33	100 (≈ 164 µM)		> 666	666 (≈ 1090 µM)		> 666	28	0	
